We go through 5 compounds from ChEMBL document CHEMBL1138826, “New 1,4-dihydropyridines endowed with NO-donor and calcium channel agonist properties” (J Med Chem, 2004).

The species named for data set [1] is Rattus norvegicus. Description: Capacity to increase [Ca2+] entry into the vascular smooth muscle was evaluated on rat aorta strips partially depolarized with 10 mM K. The data set is classed as functional. The settings on record: Muscle tissue. In short, it runs like this: (§1)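 Thoracic aorta cut helically, endothelium removed, three strips per vessel, 0.7 g tension, isotonic recording. Equilibrated 1 h, then depolarized twice with 50 mM KCl at 60 min intervals. Cumulative contraction curves run in 10 mM KCl, protected from light. EC50 is the mean of 5-7 determinations.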

For data set [2], the species on record is Rattus norvegicus. Description: Capacity to increase [Ca2+] entry into the vascular smooth muscle was evaluated on rat aorta strips partially depolarized with 10 mM K+ relative to 50 mM KCl. The class given is functional, Muscle tissue. In short, it runs like this: as §1
The species entered for data set [3] is Rattus norvegicus. Description: Positive inotropic activity on rat papillary muscle electrically stimulated by unipolar square wave pulses. The data set is classed as functional. The following applies: Muscle tissue. In short, it runs like this:
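Electrically driven rat papillary muscle, 90 min equilibration. Cumulative curves in half-log steps, each step after a plateau, in the presence of 1 µM propranolol and 0.1 µM prazosin added 15 min beforehand. One curve per tissue. EC50 is the mean of 5-7 determinations.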

Data set [4] addresses T1, Voltage-gated L-type calcium channel (Rattus norvegicus, UniProt P22002+Q02485+P27732). Description: Effect on L-type [Ca2+] channels of rat RIN-m5F insulinoma cells in 10 mM Ba2+, -60 mV holding potential at 3 uM, -20 mV. The class given is functional. In short, it runs like this: (§2)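 Whole-cell patch clamp on cultured rat insulinoma RINm5F cells at 22 °C. External solution (mM): 125 NaCl, 10 BaCl2, 1 MgCl, 10 HEPES pH 7.3, 300 nM TTX. Internal solution CsCl/TEACl/EGTA-based with ATP and GTP. Held at -60 mV, stepped to -20 mV, returned to -40 mV. Compounds at 3 µM by fast superfusion. Result is % increase of L-type Ba2+ current, after subtracting the current insensitive to 3 µM nifedipine; 5-22 cells.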

In data set [5] the target is T1, Voltage-gated L-type calcium channel. Description: Agonistic potency, mean percentage of increased Ba2+ currents at -20 mV; Range = 200-240%. The class given is functional. In short, it runs like this: as §2
The species named for data set [6] is Rattus norvegicus. Description: Capacity to increase [Ca2+] entry into the vascular smooth muscle was evaluated on rat aorta strips partially depolarized with 10 mM K+ relative to 50 mM KCl in the presence of 1 uM ODQ. The class given is functional, Muscle tissue. In short, it runs like this:
(§3)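 Endothelium-denuded rat thoracic aorta strips under 0.7 g tension, precontracted twice with 50 mM KCl. Cumulative contraction curves in 10 mM KCl, in light-protected conditions, with 1 µM ODQ added at least 15 min before the first agonist concentration. EC50 is the mean of 5-7 determinations.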

Data set [7] is filed under the species Rattus norvegicus. Description: Positive inotropic activity on rat papillary muscle electrically stimulated by unipolar square wave pulses in the presence of 1 uM ODQ. The class given is functional. The following applies: Muscle tissue. In short, it runs like this:
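Electrically stimulated rat papillary muscle with 1 µM propranolol and 0.1 µM prazosin, plus 1 µM ODQ added at least 15 min before the first dose. Cumulative half-log concentration-response curve, one per tissue, after 90 min equilibration. EC50 is the mean of 5-7 determinations.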

The species named for data set [8] is Rattus norvegicus. Description: Capacity to increase [Ca2+] entry into the vascular smooth muscle was evaluated on rat aorta strips partially depolarized with 10 mM K+; No effect. The class given is functional, Muscle tissue. In short, it runs like this:
as §1

For data set [9], the species on record is Rattus norvegicus. Description: Capacity to increase [Ca2+] entry into the vascular smooth muscle was evaluated on rat aorta strips partially depolarized with 10 mM K+ in the presence of 1 uM ODQ. The following applies: Muscle tissue. The class given is functional. In short, it runs like this: as §3

Usually EC50 stands for the concentration that produces a half-maximal response. For the compound `COC(=O)C1=C(C)NC(C)=C([N+](=O)[O-])C1c1ccccc1C(F)(F)F` (stereo unspecified), the EC50 in the data set listed under Rattus norvegicus [1] is 0.018 µM; in the data set filed under Rattus norvegicus [3], 0.17 µM. This compound also returned a Max in the data set listed under Rattus norvegicus [2] of 84%. The Increase in data set [4] came out at 320%.

For `CO/C(O)=C1/C(C)=NC(C)=C([N+](=O)[O-])C1c1ccccc1OCc1nonc1C#N` (stereo unspecified), in [5], the Agonistic potency is on record as below 240%. The half-maximal effective concentration (EC50) in the data set listed under Rattus norvegicus [1] is 0.12 µM; in the data set listed under Rattus norvegicus [3], 1.5 µM. This compound registered a Max in the data set listed under Rattus norvegicus [2] of 62%.

As for `CO/C(O)=C1/C(C)=NC(C)=C([N+](=O)[O-])C1c1ccccc1OCc1no[n+]([O-])c1C#N` (stereo unspecified), the Max in the data set listed under Rattus norvegicus [6] amounted to 29%; in the data set listed under Rattus norvegicus [2] it was 0%. The Agonistic potency in [5] is below 240%. Also, the concentration for a half-maximal effect (EC50) in the data set filed under Rattus norvegicus [7] is 5 µM; in the data set listed under Rattus norvegicus [3], 5.2 µM; in the data set listed under Rattus norvegicus [8] it was “Not Active”; in the data set listed under Rattus norvegicus [9], 0.21 µM.

Take `CO/C(O)=C1/C(C)=NC(C)=C([N+](=O)[O-])C1c1ccccc1OCc1nonc1C` (stereo unspecified): the Agonistic potency in data set [5] is listed as below 240%. The figures for the concentration for a half-maximal effect (EC50) in the data set filed under Rattus norvegicus [1] and in the data set listed under Rattus norvegicus [3] were 0.057 µM and 0.82 µM, respectively. Moreover, the Max in the data set listed under Rattus norvegicus [2] turned out to be 85%.

For `CO/C(O)=C1/C(C)=NC(C)=C([N+](=O)[O-])C1c1ccccc1OCc1no[n+]([O-])c1C` (stereo unspecified), the Max in the data set filed under Rattus norvegicus [6] is 83%; in the data set filed under Rattus norvegicus [2], 80%. Moreover, the Agonistic potency in data set [5] is recorded as below 240%. Also, the EC50 in the data set filed under Rattus norvegicus [7] is 1.3 µM; in the data set listed under Rattus norvegicus [1] it was 0.1 µM; in the data set listed under Rattus norvegicus [3], 1.2 µM; in the data set listed under Rattus norvegicus [9], 0.11 µM.
